Here are results for 5 molecules from ChEMBL document CHEMBL1139583, “Design, synthesis and evaluation of racemic 1-(4-hydroxyphenyl)-2-[3-(substituted phenoxy)-2-hydroxy-1-propyl]amino-1-propanol hydrochlorides as novel uterine relaxants” (Bioorg Med Chem Lett, 2005).

What all share (type): functional
For test [1], the species on record is Rattus norvegicus. Briefly: Delayed onset of labour in rat by comparing with control at 15 mg. The method in brief: (§1)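 Pregnant Sprague–Dawley rats, six per dose group, dosed orally at 10 and 15 mg/kg/day from gestation day 13 to 21. Reference agent given at 10 mg/kg/day p.o. Onset of labour compared with control.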
For test [2], the species on record is Rattus norvegicus. Briefly: Delayed onset of labour in rat by comparing with control at 10 mg. The method in brief:
as §1

The species named for test [3] is Rattus norvegicus. Briefly: Inhibition of oxytocin induced contraction required for uterine relaxant activity in isolated rat uterus preparation.
The species entered for test [4] is Rattus norvegicus. Briefly: cAmp released in rat at 10 mg. The method in brief: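 Oral dosing of virgin female Sprague–Dawley rats in oestrus. Rats killed 3 h later. Uterine strips weighed and homogenized in Tris–EDTA, then centrifuged at 12,000g. Supernatant TCA removed by ether extraction and pH set to 7.5. cAMP measured by [³H]cAMP competitive binding assay against 0–16 pmol standards, 2 h at 2–8 °C, charcoal separation, scintillation counting.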

As for `COCCc1ccc(OCC(O)CNC(C)C(O)c2ccc(O)cc2)cc1.Cl` (centres undefined), the Activity in the test listed under Rattus norvegicus [1] turned out to be 33.7 h; in the test listed under Rattus norvegicus [2] it was 27.1 h; in the test filed under Rattus norvegicus [4] it was 3.66 pmol. The same molecule displayed an IC50 in the test listed under Rattus norvegicus [3] of 6.02 µmol.
The matching figures for `CC(NCC(O)COc1ccc(CC(N)=O)cc1)C(O)c1ccc(O)cc1.Cl` (centres undefined): 31.7 h, 24 h, 3.56 pmol and 6.32 µmol.
For `CC(=O)Nc1ccc(OCC(O)CNC(C)C(O)c2ccc(O)cc2)cc1.Cl` (centres undefined), the Activity in the test filed under Rattus norvegicus [1] worked out at 31.8 h; in the test listed under Rattus norvegicus [2] it was 25 h; in the test listed under Rattus norvegicus [4] it was 3.48 pmol. Also, the IC50 in the test listed under Rattus norvegicus [3] came to 6.07 µmol.
The matching figures for `CC(=O)Nc1ccc(OCC(O)CNC(C)C(O)c2ccc(O)cc2)c(C(C)=O)c1.Cl` (centres undefined): 30.1 h, 23.7 h, 3.53 pmol and 6.58 µmol.
Regarding `CC(COc1ccccc1)NC(C)C(O)c1ccc(O)cc1.Cl` (centres undefined) [ISOXSUPRINE HYDROCHLORIDE], the Activity in the test listed under Rattus norvegicus [2] is 31.6 h; in the test filed under Rattus norvegicus [4], 5.03 pmol. The molecule further displayed an IC50 in the test listed under Rattus norvegicus [3] of 9.15 µmol.
